# Measurements from ChEMBL document CHEMBL3877244, “Synthesis and biological evaluation of new aryl-alkyl(alkenyl)-4-benzylpiperidines, novel Sigma Receptor (SR) modulators, as potential anticancer-agents” (Eur J Med Chem, 2016).
# Calls of active or inactive are those of the source. The calls are words filed in the database; no cut-off is given here.
# What was measured:
# [1] = biological target: Sigma non-opioid intracellular receptor 1 (Rattus norvegicus) (UniProt Q9R0C9); experiment: Antagonist activity at sigma 1 receptor in rat PC12 cells assessed as inhibition of PRE-084-mediated NGF-induced neurite outgrowth at 0.25 to 2.5 uM after 96 hrs; type: cell-based; conditions: PC-12
# Summary of the method: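 PC12 cells in differentiation medium with NGF 2.5 ng/ml. The S1R agonist PRE-084 (5, 10, 25 μM; 10 mM stock in apyrogenic water) was given alone or with compound at 0.25 or 2.5 μM. NGF-induced neurite outgrowth was scored. Data are mean±sem of at least 5 experiments, each in triplicate.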
# [2] = Cytotoxicity against human PC3 cells assessed as reduction in cell viability after 24 hrs in presence of 10% fetal calf serum by MTS assay; type: functional, cell-based; conditions: PC-3, 24 h
# Summary of the method: (§1)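 Cells in exponential growth, 3×10^3 per well, in medium with 10% FCS. Capan-2, PaCa3, MDA-MB 231, SUM 159 and PC3 were grown in DMEM/Ham's F12 with glutamine 2 mM and insulin 10 µg/ml. U87 was grown in EMEM and LNCaP in RPMI, each with glutamine. Compound 0.1–100 µM, continuous exposure (24 h; 48 h for the 48 h lines). MTS, OD 490 nm. IC50 read graphically. Three independent experiments in octuplicate.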
# [3] = Induction of apoptosis in human Paca3 cells assessed as viable cells in presence of 10% fetal calf serum at 25 uM after 24 hrs by annexin V-FITC/propidium iodide staining-based flow cytometry (reference value: 89.9 +/- 0.1%); type: functional
# [4] = Cytotoxicity against human Paca3 cells assessed as reduction in cell viability after 48 hrs in presence of 10% fetal calf serum by MTS assay; type: functional, cell-based; conditions: Paca3, 48 h; summary of the method: as §1
# [5] = Induction of apoptosis in human Paca3 cells assessed as viable cells in absence of 10% fetal calf serum at 10 uM after 24 hrs by annexin V-FITC/propidium iodide staining-based flow cytometry (reference value: 91.1 +/- 0.7%); type: functional
# [6] = Cytotoxicity against human U87 cells assessed as reduction in cell viability after 24 hrs in presence of 10% fetal calf serum by MTS assay; type: functional, cell-based, U-87MG ATCC; conditions: U-87 MG; summary of the method: as §1
# [7] = test system: LNCaP; experiment: Cytotoxicity against human LNCAP cells assessed as reduction in cell viability after 48 hrs in presence of 10% fetal calf serum by MTS assay; type: functional, cell-based; summary of the method: as §1
# [8] = Induction of apoptosis in human Paca3 cells assessed as early apoptotic cells in presence of 10% fetal calf serum at 25 uM after 24 hrs by annexin V-FITC/propidium iodide staining-based flow cytometry (reference value: 5.6 +/- 0.3%); type: functional
# Sequence of Sigma non-opioid intracellular receptor 1 (Rattus norvegicus) (Q9R0C9 whole entry): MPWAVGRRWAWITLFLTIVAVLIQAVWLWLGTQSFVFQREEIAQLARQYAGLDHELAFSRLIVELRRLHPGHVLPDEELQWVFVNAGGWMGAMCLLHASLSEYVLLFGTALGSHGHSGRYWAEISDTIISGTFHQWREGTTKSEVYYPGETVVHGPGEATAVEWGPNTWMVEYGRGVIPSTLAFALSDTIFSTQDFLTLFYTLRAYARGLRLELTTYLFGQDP
compound,measurement,setting,value
C/C(=C\CN1CCC(Cc2ccccc2)CC1)c1ccc2ccccc2c1,inhibition,[1],Active
same,IC50,[2],50.6 µM
same,Activity,[3],22.4%
same,IC50,[4],28.7 µM
same,Activity,[5],71.6%
same,IC50,[6],60.6 µM
same,Activity,[7],Active
same,Activity,[8],43.1%
